What all share (type): functional, cell-based
The test system of one test is Jurkat. Briefly: Antiproliferative activity against human Jurkat cells after 72 hrs by BrdU incorporation assay. An outline of the steps:
(§1)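 Cells grown in RPMI at 37 °C, 5% CO2, then serum-starved 12 h. PBMC stimulated with ConA 10 µg/mL; Jurkat need no stimulation. 1 × 10^5 cells cultured 3 days with or without inhibitor, duplicate wells. Labelled with 10 µM BrdU, DNA denatured, anti-BrdU-POD added, colorimetric TMB read-out; IC50 derived.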

A further test relates to PBMC. Briefly: Antiproliferative activity against ConA-stimulated human PBMC after 72 hrs by BrdU incorporation assay. An outline of the steps: as §1
The test system of a further test is Splenocyte. The test can be described thus: Inhibition of irradiated BALB/c mouse splenocyte-stimulated IL2 secretion in 2C mouse splenocyte after 72 hrs by mixed lymphocyte reaction. A digest of the protocol:
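MLR: splenocytes from 2c mice stimulated by irradiated BALB/c splenocytes in the presence of compound at the specified concentrations, 96-well cultures up to 72 h. Supernatants collected at 24, 48 and 72 h; IL-2 measured by ELISA at 450 nm.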

Each structure is given as a SMILES string. Calls of active or inactive are those of the source. No cut-off for these calls is given here.

`Oc1cc(-c2nc(Nc3ccc(Cl)cc3)c3ccccc3n2)cc(O)c1O`: the IC50 with Jurkat came to 4250 nM; with PBMC it was 550 nM.
Turning to `COc1cc(-c2nc(Nc3ccc4nc[nH]c4c3)c3ccccc3n2)cc(OC)c1OC`, the IC50 amounted to 1500 nM in the test with Jurkat and 430 nM with PBMC.
The corresponding values for `Oc1cc(-c2nc(Nc3ccc4nc[nH]c4c3)c3ccccc3n2)cc(O)c1O` are 2570 nM and 4340 nM.
Turning to `Oc1cc(-c2nc(Nc3ccc(OC(F)(F)F)cc3)c3ccccc3n2)cc(O)c1O`, the half-inhibitory concentration (IC50) in the test on Jurkat worked out at 3240 nM; in the test on PBMC, 2780 nM.
Regarding `Oc1cc(-c2nc(Nc3ccccc3)c3ccccc3n2)cc(O)c1O`, the values for the IC50 in the test on Jurkat and with PBMC were 5500 nM and 650 nM, respectively.
For `COc1cc(-c2nc(Nc3ccc(O)cc3)c3ccccc3n2)cc(OC)c1OC`, the IC50 was 230 nM in the test on Jurkat and 300 nM with PBMC.
Regarding `CCCCCCCCOc1ccc(Nc2nc(-c3cc(OC)c(OC)c(OC)c3)nc3ccccc23)cc1`, the IC50 with Jurkat came to 850 nM; in the test with PBMC, 2400 nM.
The corresponding values for `COc1ccc(Nc2nc(-c3cc(OC)c(OC)c(OC)c3)nc3ccccc23)cc1` are 1100 nM and 500 nM.
For `COc1ccc(CNc2nc(-c3cc(O)c(O)c(O)c3)nc3ccccc23)cc1`, the IC50 in the test on Jurkat turned out to be 5430 nM; with PBMC, 3260 nM.
On to `COc1cc(-c2nc(Nc3ccc4cn[nH]c4c3)c3ccccc3n2)cc(OC)c1OC`, for which the values for the IC50 in the test on Jurkat and in the test on PBMC were 600 nM and 450 nM, respectively.
The corresponding values for `COc1cc(-c2nc(NCc3ccc(Cl)c(Cl)c3)c3ccccc3n2)cc(OC)c1OC` are 730 nM and 300 nM.
The corresponding values for `Oc1cc(-c2nc(Nc3ccc4[nH]ncc4c3)c3ccccc3n2)cc(O)c1O` are 710 nM and 780 nM.
`Oc1cc(-c2nc(NCc3ccc(F)c(F)c3)c3ccccc3n2)cc(O)c1O`: the IC50 with Jurkat was 600 nM; with PBMC, 280 nM.
The corresponding values for `COc1cc(-c2nc(Nc3ccc(OC(F)(F)F)cc3)c3ccccc3n2)cc(OC)c1OC` are 180 nM and 400 nM.
The corresponding values for `Oc1cc(-c2nc(NCc3ccccc3)c3ccccc3n2)cc(O)c1O` are 950 nM and 7000 nM.
The corresponding values for `Oc1ccc(Nc2nc(-c3cc(O)c(O)c(O)c3)nc3ccccc23)cc1` are 1120 nM and 970 nM.
Turning to `COc1ccc(Nc2nc(-c3cc(O)c(O)c(O)c3)nc3ccccc23)cc1`, the results for the IC50 in the test on Jurkat and in the test on PBMC were 550 nM and 500 nM, respectively.
The corresponding values for `COc1cc(-c2nc(NCc3ccccc3)c3ccccc3n2)cc(OC)c1OC` are 600 nM and 3250 nM.
Take `Cc1ccc(Nc2nc(-c3cc(O)c(O)c(O)c3)nc3ccccc23)cc1`: the IC50 in the test on Jurkat and in the test on PBMC was 850 nM each time. For the same compound, in the test on Splenocyte, the inhibition entry is “Active”.
On to `COc1cc(-c2nc(NCc3ccc(F)c(F)c3)c3ccccc3n2)cc(OC)c1OC`, for which the IC50 in the test on Jurkat came out at 730 nM; with PBMC, 200 nM.
The corresponding values for `CCCCCCCCOc1ccc(Nc2nc(-c3cc(O)c(O)c(O)c3)nc3ccccc23)cc1` are 4250 nM and 4530 nM.
In the case of `Oc1cc(-c2nc(Nc3ccc4c(c3)OCO4)c3ccccc3n2)cc(O)c1O`, the results for the IC50 in the test on Jurkat and with PBMC were 800 nM and 5500 nM, respectively.
The corresponding values for `COc1cc(-c2nc(Nc3ccc4[nH]ncc4c3)c3ccccc3n2)cc(OC)c1OC` are 700 nM and 600 nM.
As for `Oc1cc(-c2nc(Nc3ccc4cn[nH]c4c3)c3ccccc3n2)cc(O)c1O`, the IC50 in the test on Jurkat is 690 nM; in the test on PBMC it was 500 nM.
The corresponding values for `COc1cc(-c2nc(Nc3ccc(Cl)cc3)c3ccccc3n2)cc(OC)c1OC` are 530 nM and 300 nM.
With `Oc1cc(-c2nc(NCc3ccc(Cl)c(Cl)c3)c3ccccc3n2)cc(O)c1O`, the IC50 in the test on Jurkat was determined as 3640 nM; in the test with PBMC, 2600 nM.
The corresponding values for `Nc1ccc(CNc2nc(-c3cc(O)c(O)c(O)c3)nc3ccccc23)cc1` are 670 nM and 570 nM.
The corresponding values for `Cc1ccc(Nc2nc(-c3cc(O)c(O)c(O)c3)nc3ccccc23)c(C)c1` are 3700 nM and 730 nM.
The corresponding values for `COc1cc(-c2nc(NCc3ccc(N)cc3)c3ccccc3n2)cc(OC)c1OC` are 480 nM and 380 nM.
In the case of `COc1cc(-c2nc(Nc3ccccc3)c3ccccc3n2)cc(OC)c1OC`, the results for the IC50 in the test on Jurkat and in the test with PBMC were 380 nM and 280 nM, respectively.
The corresponding values for `COc1cc(-c2nc(Nc3ccc4c(c3)OCO4)c3ccccc3n2)cc(OC)c1OC` are 600 nM and 380 nM.
As for `COc1cc(-c2nc(Nc3ccc(C)cc3C)c3ccccc3n2)cc(OC)c1OC`, the IC50 was found to be 2600 nM with Jurkat and 750 nM with PBMC.
The corresponding values for `COc1ccc(CNc2nc(-c3cc(OC)c(OC)c(OC)c3)nc3ccccc23)cc1` are 1100 nM and 500 nM.
